Source: ChEMBL document CHEMBL2331269, “Design and synthesis of amphiphilic xanthone-based, membrane-targeting antimicrobials with improved membrane selectivity” (J Med Chem, 2013)
In brackets after ≈: the same amount, converted by molar mass. Activity calls are given as the source filed them. No cut-off for these calls is given here.

Assays:
[1] = system: Enterococcus faecium; test: Antibacterial activity against Streptococcus faecium ATCC 10541 after 20 to 22 hrs by CLSI broth macro-dilution method; assay type: functional
[2] = system: Staphylococcus aureus; test: Antibacterial activity against methicillin-resistant Staphylococcus aureus DM21455 after 20 to 22 hrs by multipassage resistance selection method; assay type: functional, organism-based
[3] = Selectivity ratio of HC50 for rabbit erythrocyte to MIC99 for methicillin-resistant Staphylococcus aureus clinical isolate DM21455; assay type: functional
[4] = system: Staphylococcus epidermidis; test: Antibacterial activity against Staphylococcus epidermidis ATCC 12228 after 20 to 22 hrs by CLSI broth macro-dilution method
[5] = system: Staphylococcus aureus; test: Antibacterial activity against methicillin-resistant Staphylococcus aureus DM09808R obtained from eye isolate after 20 to 22 hrs by CLSI broth macro-dilution method; assay type: functional
[6] = system: Staphylococcus aureus; test: Antibacterial activity against Staphylococcus aureus ATCC 6538 after 20 to 22 hrs by CLSI broth macro-dilution method; assay type: functional
[7] = system: Staphylococcus aureus; test: Antibacterial activity against methicillin-resistant Staphylococcus aureus DM21455 assessed as reduction in viable count after 5 to 10 mins by surface-spread plate method; assay type: functional, organism-based
[8] = Selectivity index, ratio of HC50 for rabbit erythrocyte to MIC99 for […] ATCC 12228; assay type: functional
[9] = system: Staphylococcus aureus; test: Antimicrobial activity against in Staphylococcus aureus assessed as disruption of bacterial membrane at 10 uM by fluorescence microscopy; assay type: functional, organism-based
Method in brief: (§1)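 S. aureus DM4001 treated with 10 μM agent and incubated with the membrane-impermeant nucleic-acid dye SYTOX Green. Permeabilization was read as increased fluorescence intensity and confirmed by fluorescence microscopy counting green-stained cells.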

[10] = Selectivity index, ratio of HC50 for rabbit erythrocyte to MIC99 for methicillin-resistant Staphylococcus aureus DM21595; assay type: functional
[11] = system: Mus musculus; test: Toxicity against wild type C57BL6 mouse assessed as corneal opacity at 400 ug/ml administered topically 5 times a day by Slit lamp photography; assay type: organism-based, Cornea; details: in vivo, topical_or_ocular
Method in brief: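 Mouse eyes given topical drops five times per day at 400 μg/mL; cornea examined by slit lamp photography for clinical signs of toxicity and corneal opacity.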

[12] = Toxicity against New Zealand White rabbit corneal epithelium assessed as effect on wound closure at 50 ug/ml by Slit lamp photography relative to control; assay type: tissue-based, Oryctolagus cuniculus, Cornea; details: in vivo
Method in brief: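 A 5 mm corneal epithelial abrasion was made with a sterile trephine and the epithelium removed with a mini blade. Eyes were treated with saline, vancomycin 50 μg/mL, or agent 50 μg/mL. Wound closure was tracked over time from fluorescein-stained photographs of defect size.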

[13] = Selectivity index, ratio of HC50 for rabbit erythrocyte to MIC99 for methicillin-resistant Staphylococcus aureus DM09808R; assay type: functional
[14] = Selectivity index, ratio of HC50 for rabbit erythrocyte to MIC99 for methicillin-resistant Staphylococcus aureus ATCC 700669; assay type: functional
[15] = Selectivity index, ratio of HC50 for rabbit erythrocyte to MIC99 for methicillin-resistant Staphylococcus aureus DR42412; assay type: functional
[16] = system: Enterococcus faecalis; test: Antibacterial activity against Enterococcus faecalis ATCC 29212 after 20 to 22 hrs by multipassage resistance selection method; assay type: functional, organism-based
[17] = system: Staphylococcus aureus; test: Antimicrobial activity against Staphylococcus aureus DM4001 assessed as morphological changes by scanning electron microscopy relative to control; assay type: functional, organism-based
[18] = system: Staphylococcus aureus; test: Antibacterial activity against methicillin-resistant Staphylococcus aureus ATCC […] after 20 to 22 hrs by CLSI broth macro-dilution method; assay type: functional
[19] = Selectivity index, ratio of HC50 for rabbit erythrocyte to MIC99 for methicillin-resistant Staphylococcus aureus DB57964/04; assay type: functional
[20] = system: Pseudomonas aeruginosa; test: Antibacterial activity against Pseudomonas aeruginosa ATCC 27853 after 20 to 22 hrs by CLSI broth macro-dilution method; assay type: functional
[21] = system: Staphylococcus aureus; test: Antimicrobial activity against Staphylococcus aureus assessed as disruption of bacterial membrane at 10 uM by SYTOX green uptake assay; assay type: functional, organism-based; method in brief: as §1
[22] = Selectivity index, ratio of HC50 for rabbit erythrocyte to MIC99 for Staphylococcus aureus ATCC 29737; assay type: functional
[23] = system: Staphylococcus aureus; test: Antibacterial activity against Staphylococcus aureus ATCC 6538P after 20 to 22 hrs by CLSI broth macro-dilution method; assay type: functional
[24] = system: Enterococcus faecalis; test: Antibacterial activity against Enterococcus faecalis ATCC 29212 after 20 to 22 hrs by CLSI broth macro-dilution method; assay type: functional
[25] = system: Staphylococcus aureus; test: Antibacterial activity against methicillin-resistant Staphylococcus aureus DM21455 assessed as reduction in viable count at 4 X MIC after 10 mins by surface-spread plate method relative to control; assay type: functional
[26] = Selectivity index, ratio of HC50 for rabbit erythrocyte to MIC99 for Staphylococcus aureus ATCC 6538P; assay type: functional
[27] = system: Mus musculus; test: Toxicity against wild type C57BL6 mouse at 25 mg/kg, iv after 24 hrs; assay type: organism-based; design: dose 25 mg/kg, route intravenous; details: in vivo
Method in brief: (§2)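 Mice received a single bolus injection, 25 mg/kg intravenous or 50 mg/kg intraperitoneal, with survival recorded at 24 h; 2 animals per route.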

[28] = system: Staphylococcus aureus; test: Antibacterial activity against Staphylococcus aureus ATCC 29737 after 20 to 22 hrs by CLSI broth macro-dilution method; assay type: functional
[29] = system: Staphylococcus aureus; test: Antibacterial activity against methicillin-resistant Staphylococcus aureus DM21455 assessed as log reduction in CFU at 0.5 X MIC to 1 X MIC after 2 hrs by surface-spread plate method relative to control; assay type: functional
[30] = system: Staphylococcus aureus; test: Antibacterial activity against methicillin-resistant Staphylococcus aureus DR68004 obtained from blood isolate after 20 to 22 hrs by CLSI broth macro-dilution method; assay type: functional
[31] = Selectivity index, ratio of HC50 for rabbit erythrocyte to MIC99 for methicillin-resistant Staphylococcus aureus DR68004; assay type: functional
[32] = system: Klebsiella pneumoniae; test: Antibacterial activity against Klebsiella pneumoniae ATCC 10031 after 20 to 22 hrs by CLSI broth macro-dilution method; assay type: functional
[33] = Selectivity index, ratio of HC50 for rabbit erythrocyte to MIC99 for Streptococcus faecium ATCC 10541; assay type: functional
[34] = system: Staphylococcus aureus; test: Antibacterial activity against vancomycin-intermediate resistant Staphylococcus aureus 10:DB6506 after 20 to 22 hrs by multipassage resistance selection method; assay type: functional, organism-based
[35] = Partition coefficient, log P of the compound by HPLC analysis; assay type: physicochemical; details: octanol/water; read-out: logP
Method in brief: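 Partition coefficient measured by HPLC following OECD guidelines for the testing of chemicals.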

[36] = Hemolytic activity against rabbit erythrocytes after 60 mins by spectrophotometric analysis; assay type: ADME, cell-based, Oryctolagus cuniculus, Erythrocyte
[37] = Selectivity index, ratio of HC50 for rabbit erythrocyte to MIC99 for Enterococcus faecalis ATCC 29212; assay type: functional
[38] = Selectivity ratio of HC50 for rabbit erythrocyte to MIC99 for Staphylococcus aureus ATCC 29213; assay type: functional
[39] = system: Staphylococcus aureus; test: Antimicrobial activity against Staphylococcus aureus DM4001 assessed as depolarization of bacterial membrane at 12.5 ug/ml by DiSC3-5-based cytoplasmic membrane depolarization assay; assay type: functional, organism-based
Method in brief: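 Clinical S. aureus DM4001 was loaded with the membrane-potential dye DiSC3-5, which self-quenches in polarized membranes. Agent added at 12.5 μg/mL. Depolarization was read as the rise in fluorescence intensity (counts per second) over time.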

[40] = system: Staphylococcus aureus; test: Antibacterial activity against methicillin-resistant Staphylococcus aureus clinical isolate DM21455 after 20 to 22 hrs by CLSI broth macro-dilution method; assay type: functional
[41] = Dissociation constant, pKa of the compound; assay type: physicochemical
[42] = system: Staphylococcus aureus; test: Antibacterial activity against methicillin-resistant Staphylococcus aureus DB57964/04 after 20 to 22 hrs by CLSI broth macro-dilution method; assay type: functional
[43] = system: Staphylococcus aureus; test: Antibacterial activity against methicillin-resistant Staphylococcus aureus DM21455 assessed as reduction in viable count at 2 X MIC after 5 mins by surface-spread plate method relative to control; assay type: functional
[44] = system: Staphylococcus aureus; test: Antibacterial activity against Staphylococcus aureus ATCC 29213 after 20 to 22 hrs by CLSI broth macro-dilution method; assay type: functional
[45] = Selectivity index, ratio of HC50 for rabbit erythrocyte to MIC99 for Staphylococcus aureus ATCC 6538; assay type: functional
[46] = system: Staphylococcus aureus; test: Antibacterial activity against methicillin-resistant Staphylococcus aureus DR42412 obtained from sputum isolate after 20 to 22 hrs by CLSI broth macro-dilution method; assay type: functional
[47] = system: Staphylococcus aureus; test: Antibacterial activity against methicillin-resistant Staphylococcus aureus DM21595 obtained from wound isolate after 20 to 22 hrs by CLSI broth macro-dilution method; assay type: functional
[48] = system: Mus musculus; test: Toxicity against wild type C57BL6 mouse at 50 mg/kg, ip after 24 hrs; assay type: organism-based; design: dose 50 mg/kg, route intraperitoneal; details: in vivo; method in brief: as §2
[49] = system: Staphylococcus aureus; test: Antibacterial activity against vancomycin-intermediate resistant Staphylococcus aureus 10:DB6506 after 20 to 22 hrs by CLSI broth macro-dilution method; assay type: functional
[50] = Selectivity index, ratio of HC50 for rabbit erythrocyte to MIC99 for Staphylococcus aureus 10:DB6506; assay type: functional
[51] = system: Staphylococcus aureus; test: Antibacterial activity against Staphylococcus aureus ATCC 700699 at 4 X MIC after 20 to 22 hrs; assay type: functional, organism-based

SMILES: CCN(CC)CCCCOc1cc2oc3cc(OCCCCN(CC)CC)c(OC)c(CC=C(C)C)c3c(=O)c2c(O)c1CC=C(C)C
- MIC [1]: 0.195 µg/mL (≈ 0.293 µM)
- Activity [2]: Active
- Selectivity ratio [3]: 50.3
- MIC [4]: 0.78 µg/mL (≈ 1.17 µM)
- MIC [5]: 1.56 µg/mL (≈ 2.35 µM)
- MIC [6]: 1.56 µg/mL (≈ 2.35 µM)
- Activity [7]: Dose-dependent effect
- Selectivity Index [8]: 25.1
- Activity [9]: Active
- Selectivity Index [10]: 50.3
- Activity [11]: Non-toxic
- Activity [12]: Non-toxic
- Selectivity Index [13]: 12.6
- Selectivity Index [14]: 206.3
- Selectivity Index [15]: 50.3
- Activity [16]: Active
- Activity [17]: Active
- MIC [18]: 0.095 µg/mL (≈ 0.143 µM)
- Selectivity Index [19]: 25.1
- MIC [20]: 50 µg/mL (≈ 75.2 µM)
- Activity [21]: Active
- Selectivity Index [22]: 12.6
- MIC [23]: 0.78 µg/mL (≈ 1.17 µM)
- MIC [24]: 0.78 µg/mL (≈ 1.17 µM)
- Activity [25]: 99.9%
- Selectivity Index [26]: 25.1
- Activity [27]: Non-toxic
- MIC [28]: 1.56 µg/mL (≈ 2.35 µM)
- FC [29]: 3
- MIC [30]: 1.56 µg/mL (≈ 2.35 µM)
- Selectivity Index [31]: 12.6
- MIC [32]: 40 µg/mL (≈ 60.2 µM)
- Selectivity Index [33]: 100.5
- Activity [34]: Active
- logP [35]: 6.72
- HC50 at 1 h [36]: 19.6 µM
- Selectivity Index [37]: 25.1
- Selectivity ratio [38]: 50.3
- Activity [39]: Active
- MIC99 [40]: 0.39 µg/mL (≈ 0.587 µM)
- pKa [41]: 11
- MIC [42]: 0.78 µg/mL (≈ 1.17 µM)
- Activity [43]: 99.9%
- MIC99 [44]: 0.39 µg/mL (≈ 0.587 µM)
- Selectivity Index [45]: 12.6
- MIC [46]: 0.39 µg/mL (≈ 0.587 µM)
- MIC [47]: 0.39 µg/mL (≈ 0.587 µM)
- Activity [48]: Non-toxic
- MIC [49]: 0.78 µg/mL (≈ 1.17 µM)
- Selectivity Index [50]: 25.1
- Activity [51]: Active
